Experiments:
[1] = Multicomponent pharmacokinetics in rat plasma after single i.v. EBI; format: in vivo, Sprague-Dawley rats; details: Sprague-Dawley, iv, n = 6
[2] = system: isoprenaline-induced myocardial infarction (MI) in mice; format: in vivo, Kunming mice; details: 30 mg kg^-1 i.v. for 7 days, seventh day
Summary of the method: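 Kunming mice (about 8 weeks, 20–30 g) were randomised into groups of n = 8 and given test compound i.v. for 7 days in 0.5% NaHCO₃:propylene glycol:saline (17:2:81). Isoprenaline chloride 5 mg kg⁻¹ i.p. was given days 4–5 to all groups except control. Lead II ECG ST elevation was recorded under pentobarbital. Day-7 orbital serum was taken for CK, and left-ventricle H&E sections were read at 200×. Single-tailed t test.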

[3] = 0.72 mL kg^-1, AUC0–t, Low dosage: 0.72 mL kg^-1 of 10 times concentrated EBI
[4] = 0.72 mL kg^-1, Cl, Low dosage: 0.72 mL kg^-1 of 10 times concentrated EBI
[5] = 0.72 mL kg^-1, MRT0–t, Low dosage: 0.72 mL kg^-1 of 10 times concentrated EBI
[6] = 0.72 mL kg^-1, Vd, Low dosage: 0.72 mL kg^-1 of 10 times concentrated EBI
[7] = 0.72 mL kg^-1, t 1/2, Low dosage: 0.72 mL kg^-1 of 10 times concentrated EBI
[8] = 3.6 mL kg^-1, AUC0–t, High dosage: 3.6 mL kg^-1 of 10 times concentrated EBI
[9] = 3.6 mL kg^-1, Cl, High dosage: 3.6 mL kg^-1 of 10 times concentrated EBI
[10] = 3.6 mL kg^-1, MRT0–t, High dosage: 3.6 mL kg^-1 of 10 times concentrated EBI
[11] = 3.6 mL kg^-1, Vd, High dosage: 3.6 mL kg^-1 of 10 times concentrated EBI
[12] = 3.6 mL kg^-1, t 1/2, High dosage: 3.6 mL kg^-1 of 10 times concentrated EBI

| SMILES | AUC(0-t) [1, 3] [ng·h/mL] | clearance [1, 4] [mL/min] | MRT last [1, 5] [min] | Vd [1, 6] [L] | half-life [1, 7] [min] | AUC(0-t) [1, 8] [ng·h/mL] | clearance [1, 9] [mL/min] | MRT last [1, 10] [min] | Vd [1, 11] [L] | half-life [1, 12] [min] | ST segment elevation (ECG) ([2]; P < 0.05 vs. model group) | serum creatine kinase (CK) activity ([2]; P < 0.05 vs. model group) | heart histopathology (H&E staining) ([2]; left ventricle sections) |
| --- | --- | --- | --- | --- | --- | --- | --- | --- | --- | --- | --- | --- | --- |
| O=C(O)/C=C/c1ccc(O)c(O)c1 [Caffeic acid, caffeic acid] | 75.2 ± 43.8 | 8 | 8.4 ± 2.4 | 0.16 ± 0.07 | 13.8 ± 1.8 | 393 ± 145 | 6.83 | 12 ± 4.2 | 0.13 ± 0.06 | 13.2 ± 4.2 |  |  |  |
| O=C(O)[C@H]1O[C@@H](Oc2cc3oc(-c4ccc(O)cc4)cc(=O)c3c(O)c2O)[C@H](O)[C@@H](O)[C@@H]1O [Scutellarin, scutellarin] | 1510 ± 574 | 8.5 | 23.4 ± 5.4 | 0.9 ± 0.54 | 74.4 ± 38.4 | 6860 ± 989 | 7.5 | 27 ± 6 | 1.63 ± 0.65 | 151 ± 57 | seldom occurred | significantly decreased | mild edema, inflammatory infiltration and loss of striations in heart tissue |
